An excerpt weighted towards active compounds, which were near 2% of everything screened.
HIV Rev-RRE inh: disrupts HIV-1 Rev binding to RRE RNA; hit rate 0.79% among 97,000; AID 704; Rev peptide-RRE RNA binding, FRET; P05866; inhibition, % at 8 µM;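 active = inhibition above the screen-wide mean plus 3 SD, cut at about 35% in these data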
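Test system – labelled RRE RNA duplex and labelled Rev peptide · Signal – fluorescein-to-Cy5 FRET, 480 nm excitation · Evaluation – % inhibition of FRET ratio versus controls · Benchmarks – DMSO low control, neomycin B high control · Incubation – 5 min RNA-compound premix plus 15 min binding step, 25 °C · Medium – HEPES pH 7.5 salt buffer with EDTA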
PTPN22 act: increases human PTPN22 phosphatase activity; Q9Y2R2; recombinant LYP, DiFMUP fluorescence; 0 = plate median, 100 = signal doubled; activation, % at 2 µM; hit rate 0.11% among 96,000;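 active = activation at 2 µM above a set limit, the mean plus 5 SD, cut at about 37% in these data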
Target sequence (Q9Y2R2 whole entry, looked up): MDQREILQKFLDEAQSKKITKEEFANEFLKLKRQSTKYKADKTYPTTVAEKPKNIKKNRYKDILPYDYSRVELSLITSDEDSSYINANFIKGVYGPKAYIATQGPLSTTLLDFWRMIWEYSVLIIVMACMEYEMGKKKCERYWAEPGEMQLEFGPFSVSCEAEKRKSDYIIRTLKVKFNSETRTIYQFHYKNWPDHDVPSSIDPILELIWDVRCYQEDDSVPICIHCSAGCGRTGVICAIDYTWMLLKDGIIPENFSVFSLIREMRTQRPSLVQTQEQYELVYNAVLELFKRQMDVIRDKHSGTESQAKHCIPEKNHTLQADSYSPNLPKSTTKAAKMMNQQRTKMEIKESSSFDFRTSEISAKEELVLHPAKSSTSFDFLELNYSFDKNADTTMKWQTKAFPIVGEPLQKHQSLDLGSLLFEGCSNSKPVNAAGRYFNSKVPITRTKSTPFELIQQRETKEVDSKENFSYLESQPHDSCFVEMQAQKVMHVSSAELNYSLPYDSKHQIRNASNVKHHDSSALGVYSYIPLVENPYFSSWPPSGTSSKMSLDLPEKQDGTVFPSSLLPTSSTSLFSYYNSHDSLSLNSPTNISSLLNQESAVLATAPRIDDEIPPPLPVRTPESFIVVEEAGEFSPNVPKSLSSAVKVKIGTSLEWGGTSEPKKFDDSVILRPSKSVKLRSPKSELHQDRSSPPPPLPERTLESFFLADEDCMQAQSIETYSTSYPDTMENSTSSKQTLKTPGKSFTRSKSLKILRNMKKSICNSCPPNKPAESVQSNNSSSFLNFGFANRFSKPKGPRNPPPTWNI
LYP inh 2: inhibitors of human LYP (PTPN22) phosphatase; hit rate 0.21% among 96,000; recombinant LYP catalytic domain, DiFMUP fluorescence; inhibition, % at 2 µM; AID 640;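 active = inhibition at 2 µM at or above a set limit, the screen mean plus 3 SD, cut at about 24% in these data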
PLK1 kinase inh: blocks human PLK1 kinase activity | inhibition, % at 10 µM | recombinant PLK1 kinase, TR-FRET peptide phosphorylation | AID 619 | hit rate 0.53% among 97,000 | P53350;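 active = inhibition of 50% or more in the single-concentration screen; inactive = inhibition below 50%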
EphB4 antag: blocks human EphB4 binding to ephrin-B2 | EphB4 LBD / TNYL-RAW-Alexa532 peptide, fluorescence polarization | P54760 | inhibition, % at 7 µM | AID 720 | hit rate 0.15% among 97,000;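 active = inhibition above the screen-wide mean inhibition plus 3 SD, cut at about 15% in these data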
PLK1 PBD inh: blocks phosphopeptide binding to human Plk1 polo box domain. Plk1 PBD phosphopeptide binding, fluorescence polarization. hit rate 0.13% among 97,000. inhibition, %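 (tested at about 20 µM)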. P53350; in the data active = inhibition above about 34%, passing the limit was not always enough
Numbers stand for hits; - = inactive; . = no result given; [ ] = remark or other dose.

SMILES	HIV Rev-RRE inh	PTPN22 act	LYP inh 2	PLK1 kinase inh	EphB4 antag	PLK1 PBD inh
N#CC1=C(N)C(C#N)(C#N)[C@H](c2c(F)cccc2F)[C@H]2CC3(CC=C12)OCCO3	55.9	-	-	-	-	-
N#C/C(=C/c1ccc(N2CCCCCC2)o1)c1ccc(F)cc1	73.0	-	-	-	-	-
CCOC(=O)c1c(C)[nH]c(C)c1C(=O)COC(=O)CCOc1ccccc1OC	-	-	-	65	-	-
COc1ccc(S(=O)(=O)C(C#N)c2nc3ccccc3nc2N2CCCCC2)cc1 (stereo not given)	-	-	-	-	-	-
CCN1c2ccccc2NC2C1C(C(C)=O)C(=O)N2c1ccc(Cl)cc1 (stereo not given)	49.5	-	-	-	-	-
N#C/C(=C/c1ccc(N2CCCCCC2)o1)c1cccc(F)c1	104.7[fluorescence artefact?]	-	-	-	-	-
Cc1ccc(Nc2cc(C)nn2-c2nc(C)cc(=O)[nH]2)cc1	-	-	26	-	-	-
COc1cc(N2CCCC2)c(OC)cc1/C=C(/C#N)c1cccc(F)c1	117.2[fluorescence artefact?]	-	-	-	-	-
C#CCn1c(S(=O)(=O)Cc2ccc(OC)cc2)nc(-c2ccccc2)c1-c1ccccc1	-	-	-	-	-	-
CCN(CC)c1ccc(-n2c(C)cc(C=O)c2C)cc1	-	-	-	-	-	-
O=C(CC(C(=O)N1CCc2ccccc21)n1ccnc1)N1CCc2ccccc2C1 (stereo not given)	60.0	-	-	-	-	-
N#CC1=C(N)C(C#N)(C#N)[C@H](c2ccoc2)[C@H]2CN(Cc3ccccc3)CC=C12	100[fluorescence artefact?]	-	-	-	-	-
COCCNC(=O)c1c(N)n(CCC2=CCCCC2)c2nc3ccccc3nc12	56	-	-	-	-	-
Cc1cc(C)nc(/N=C(\N)Nc2ccc(F)c([N+](=O)[O-])c2)n1	-	-	-	-	-	-
CCOc1ccc(N=C2NC(=O)C(CC(=O)O)S2)cc1 (stereo not given)	-	-	-	-	-	-
Nc1ccc2c3c(cccc13)CC2	47	-	-	-	-	-
Cc1ccc(-c2c3c(=O)n(C)c(=O)n(C)c3c3nnc4ccccc4n23)cc1	-	-	-	-	-	-
Nc1c(S(=O)(=O)c2ccccc2)c2nc3ccccc3nc2n1Cc1ccco1	42.5	-	-	-	-	-
CC(=O)Nc1cccc2c1C(=O)N(c1cccc(C)c1)C2=O	-	-	-	-	-	-
Cn1c(C(=O)N2CCN(c3ccc(Cl)cc3)CC2)cc2c(=O)[nH]c3ccccc3c21	-	-	-	52	-	-
c1ccc(Nc2ccc3c4c(cccc24)CC3)cc1	-	-	-	-	-	-
CCOC(=O)CCCNC(=O)COC(=O)c1ccc(O)cc1	-	-	-	-	-	-
Cc1ccc(C)c(S(=O)(=O)C(C#N)c2nc3ccccc3nc2N2CCOCC2)c1 (stereo not given)	-	-	-	-	-	-
Cc1cccn2c(=O)c(C=NCc3ccccc3)c(NCCO)nc12	-	-	-	-	-	-
CC(C)NC(=O)C(=O)NC1CCCCCC1	-	-	-	-	-	-
SMILES	HIV Rev-RRE inh	PTPN22 act	LYP inh 2	PLK1 kinase inh	EphB4 antag	PLK1 PBD inh
COCCCN1CC23C=CC(O2)C(C(=O)OC)C3C1=O (stereo not given)	-	-	-	-	-	-
O=C(Cc1cnn(-c2ccccc2)c1)c1ccc(O)c(O)c1O	-	-	28.6	-	-	-
CCCN1C(=O)/C(=C/c2ccc(C)s2)SC1=Nc1ccc(OC)cc1	-	-	-	-	-	-
c1csc(C(c2nnnn2C2CCCC2)N2CCCC3(CCCCC3)C2)c1 (stereo not given)	-	-	-	-	-	-
Cc1nc2ccccc2nc(C)c1=NO	-	-	-	-	-	-
COc1cccc(C(C#N)N2CCOCC2)c1 (stereo not given)	-	-	-	-	22	-
CCOC(=O)C1=C(O)/C(=C\c2ccc(CNC(=O)C(=O)Nc3ccc(C)c(C)c3)o2)N=C1C	-	-	-	-	-	-
O=c1nc(/C=C/c2ccc(-c3ccc(F)cc3)o2)cc(C(F)(F)F)[nH]1	116.1[fluorescence artefact?]	-	-	-	-	-
N#C/C(=C\c1ccc(Sc2nc3ccccc3[nH]2)o1)c1ccccc1	-	-	-	-	-	-
COc1ccc(/C=N/NC(=O)c2ccc(Cn3cc([N+](=O)[O-])cn3)o2)cc1O	-	-	-	-	-	-
COc1cccc(-n2c(Cc3cc(=O)[nH]c(=O)[nH]3)nnc2SC(C)C)c1	-	.	.	61.9	-	-
COc1ccc(OC)c(C2C3CN(C(C)C)CC=C3C(C#N)=C(N)C2(C#N)C#N)c1 (stereo not given)	82	-	-	-	-	-
Cc1ccc(-c2nc3ccc(NS(=O)(=O)c4ccccc4)cc3[nH]2)o1	-	-	-	-	-	-
CC1(C)CC(NC(=O)C23CCC(C)(C(=O)C2)C3(C)C)CC(C)(C)N1 (stereo not given)	-	-	-	-	-	-
Cc1cc(/C=C2\SC(=S)NC2=O)c(C)n1C	54	-	-	-	-	-
Cc1ccc(Cn2ccc(=O)c(OCc3c(Cl)cccc3Cl)c2C)cc1	-	-	-	-	-	-
Cc1cccc(-c2nc(CS(=O)CC(=O)N3CCCCC3)c(C)o2)c1 (stereo not given)	-	.	.	65.7	-	-
Cc1oc(C)c2c(=O)ccc3c(c12)OC(N)=C(C#N)C3c1ccccc1Cl (stereo not given)	97[fluorescence artefact?]	-	-	-	-	-
NC(=O)c1cc2cc(Cl)ccc2oc1=O	-	-	-	-	-	-
Cc1ccc(C)c(OCC(=O)N/N=C/c2c(C)nn(-c3ccccc3)c2Cl)c1	-	-	28	-	-	-
CCCN1C(=O)/C(=C/c2ccc(N3CCCC3)c(C)c2)NC1=S	138.9[fluorescence artefact?]	-	-	-	-	-
CCOc1cc(/C=C(\C#N)c2[nH]nc(N)c2C#N)ccc1O	-	-	-	69	-	-
Cc1cccc(S(=O)(=O)C(C#N)c2nc3ccccc3nc2N2CCCC2)c1 (stereo not given)	82[fluorescence artefact?]	-	-	-	-	-
O=C(Cc1cccc2ccccc12)N/N=C/c1ccc(Sc2nc3ccccc3s2)o1	-	-	-	-	-	-
O=[N+]([O-])c1ccccc1-c1ccc(/C=N/n2cnnc2)o1	-	-	-	-	-	-
C=CCn1c(C)c(C(C)=O)c(N2CCN(c3ccccc3)CC2)nc1=S	82[fluorescence artefact?]	-	-	-	-	-
CCc1cc(C(=O)Cc2cnn(-c3ccccc3)c2)c(O)cc1O	-	-	-	-	-	-
Cc1cccc(-c2c3c(=O)n(C)c(=O)n(C)c3c3nnc4ccccc4n23)c1	49	-	-	-	-	-
CC(=O)C1=C(C)NC(SCc2cccc([N+](=O)[O-])c2)=C(C#N)C1c1ccco1 (stereo not given)	-	-	-	-	-	-
